Active and inactive are the calls of the source. No cut-off for these calls is given here.
Tests used:
[1] = Inhibition of human recombinant NAE assessed as inhibition of NEDD8-UbcH12 complex formation after 1.5 hrs by Western blot analysis
Procedure, shortened: (§1)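 Cell-free gel assay. Purified human recombinant E1 incubated with its matching Ub/Ubl and E2 in 50 mM HEPES pH 7.4, 5 mM MgCl2, 1–20 μM ATP. Inhibitor at 0, 0.001, 0.01, 0.1, 1 or 10 μM, 1.5 h at room temperature. Products resolved by SDS-PAGE, immunoblotted and detected by ECL; densitometry used for semiquantitation.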

[2] = target: T1, NEDD8-activating enzyme E1 catalytic subunit (Homo sapiens) (UniProt Q8TBC4); experiment: Inhibition of UBA3-mediated NEDD8 activation at […] after 1.5 hrs by Western blot analysis
T1 sequence (whole entry): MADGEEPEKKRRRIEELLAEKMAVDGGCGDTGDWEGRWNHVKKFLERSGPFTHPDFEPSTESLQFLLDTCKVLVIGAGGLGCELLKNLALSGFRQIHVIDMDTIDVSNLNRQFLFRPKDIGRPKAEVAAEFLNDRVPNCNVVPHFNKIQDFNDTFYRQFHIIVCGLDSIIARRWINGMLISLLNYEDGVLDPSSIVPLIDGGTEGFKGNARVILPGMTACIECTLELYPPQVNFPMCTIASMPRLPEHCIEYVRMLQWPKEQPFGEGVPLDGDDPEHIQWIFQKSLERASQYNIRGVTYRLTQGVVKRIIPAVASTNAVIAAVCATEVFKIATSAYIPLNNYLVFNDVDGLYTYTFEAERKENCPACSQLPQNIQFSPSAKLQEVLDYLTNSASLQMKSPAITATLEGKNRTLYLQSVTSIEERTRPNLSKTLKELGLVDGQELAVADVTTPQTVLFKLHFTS

[3] = target: Death-associated protein kinase 1 (Homo sapiens) (UniProt P53355); experiment: Inhibition of DAPK1 assessed as remaining activity at 0.1 uM by radiolabeled kinase assay relative to control
Sequence of Death-associated protein kinase 1 (Homo sapiens) (P53355 whole entry, looked up): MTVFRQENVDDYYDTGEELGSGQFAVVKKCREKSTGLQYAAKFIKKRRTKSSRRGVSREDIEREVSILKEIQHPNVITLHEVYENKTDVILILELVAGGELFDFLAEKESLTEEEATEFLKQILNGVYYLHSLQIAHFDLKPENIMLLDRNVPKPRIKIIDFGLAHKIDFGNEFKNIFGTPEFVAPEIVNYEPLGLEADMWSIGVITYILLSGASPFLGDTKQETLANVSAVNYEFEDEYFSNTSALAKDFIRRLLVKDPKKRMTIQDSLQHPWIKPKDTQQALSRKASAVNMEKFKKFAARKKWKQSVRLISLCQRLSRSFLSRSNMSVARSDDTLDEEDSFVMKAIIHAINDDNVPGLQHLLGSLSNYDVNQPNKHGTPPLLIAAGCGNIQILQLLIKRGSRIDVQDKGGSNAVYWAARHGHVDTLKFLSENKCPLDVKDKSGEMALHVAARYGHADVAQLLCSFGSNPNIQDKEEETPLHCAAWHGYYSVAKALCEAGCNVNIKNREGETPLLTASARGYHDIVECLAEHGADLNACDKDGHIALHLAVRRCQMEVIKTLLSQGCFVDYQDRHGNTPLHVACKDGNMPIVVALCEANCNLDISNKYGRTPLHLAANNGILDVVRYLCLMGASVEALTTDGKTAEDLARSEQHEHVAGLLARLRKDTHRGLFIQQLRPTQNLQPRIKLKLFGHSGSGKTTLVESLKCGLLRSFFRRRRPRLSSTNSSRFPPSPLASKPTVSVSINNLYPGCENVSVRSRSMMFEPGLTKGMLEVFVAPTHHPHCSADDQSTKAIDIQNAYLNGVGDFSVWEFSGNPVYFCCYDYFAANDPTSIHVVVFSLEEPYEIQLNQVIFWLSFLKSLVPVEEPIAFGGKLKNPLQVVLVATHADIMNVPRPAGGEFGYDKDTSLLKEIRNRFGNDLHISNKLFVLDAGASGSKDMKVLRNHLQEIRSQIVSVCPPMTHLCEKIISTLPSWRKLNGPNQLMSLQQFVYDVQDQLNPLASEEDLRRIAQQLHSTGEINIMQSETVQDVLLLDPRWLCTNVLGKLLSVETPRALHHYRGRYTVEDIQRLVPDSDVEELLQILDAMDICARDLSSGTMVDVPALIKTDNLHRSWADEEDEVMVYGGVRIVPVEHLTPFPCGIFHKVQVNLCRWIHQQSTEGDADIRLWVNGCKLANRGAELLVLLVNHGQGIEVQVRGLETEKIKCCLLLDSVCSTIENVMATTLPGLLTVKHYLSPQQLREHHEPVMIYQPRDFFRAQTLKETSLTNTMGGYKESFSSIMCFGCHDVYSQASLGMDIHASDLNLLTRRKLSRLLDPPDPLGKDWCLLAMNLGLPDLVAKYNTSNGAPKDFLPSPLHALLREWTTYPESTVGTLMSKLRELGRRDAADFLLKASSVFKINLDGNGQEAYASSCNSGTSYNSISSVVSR

K562 = experiment: Inhibition of NAE in human K562 cells assessed as inhibition of NEDD8-cullin complex formation at 1 to 1000 nM after 24 hrs by immunoblotting; format: cell-based
Procedure, shortened: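 K562 cells treated with increasing concentrations for 24 h, then harvested. Total cellular protein isolated and NEDD8–cullin conjugates detected by immunoblotting.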

[4] = target: SUMO-activating enzyme (Homo sapiens) (UniProt Q9UBE0+Q9UBT2); experiment: Inhibition of human recombinant SAE1/2 assessed as inhibition of SUMO1-UbcH9 complex formation at 0.001 to 10 uM after 1.5 hrs by Western blot analysis; format: protein-complex assay; procedure, shortened: as §1

- IC50 [1]: < 10 nM
- inhibition [2]: Active
- inhibition [4]: Active
Compound: CCCCCCNc1ncnc2c1ncn2[C@@H]1O[C@H](COS(N)(=O)=O)[C@@H](O)[C@H]1O
- Activity [3]: 88.5%
- inhibition (K562): Active
